PRMT1 inh = PRMT1 (human) inhibition, primary screen; AID 652257; Q99873; 370,000 tested, 1.3% active; inhibition, % at 2.79 µM; recombinant PRMT1, activity-based probe fluorescence polarization;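 active = inhibition above about 21% made by adding two undisclosed values, limit read from the data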
Target sequence (Q99873 whole entry, looked up): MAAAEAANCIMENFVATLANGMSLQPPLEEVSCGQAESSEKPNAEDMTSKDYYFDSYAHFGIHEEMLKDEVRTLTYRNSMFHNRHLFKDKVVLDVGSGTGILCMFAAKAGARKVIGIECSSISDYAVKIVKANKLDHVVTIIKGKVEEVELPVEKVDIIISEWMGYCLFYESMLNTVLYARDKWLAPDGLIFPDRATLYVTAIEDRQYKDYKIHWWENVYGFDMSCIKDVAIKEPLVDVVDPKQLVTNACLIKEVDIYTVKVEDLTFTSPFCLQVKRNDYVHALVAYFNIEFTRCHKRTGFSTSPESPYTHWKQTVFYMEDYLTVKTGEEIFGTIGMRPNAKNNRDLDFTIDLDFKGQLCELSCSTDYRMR
HTRA1 inhibitor = HTRA1 (human) protease inhibition; Q92743; recombinant HTRA1, FP-rhodamine activity-based probe, fluorescence polarization; inhibition, % at 5.96 µM; 340,000 tested, 0.5% active; in the data active = inhibition above about 36%;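 note: 0% = enzyme with DMSO and 100% = wells lacking enzyme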
GASC-1 inh = blocks human GASC-1 demethylase activity. 330,000 tested, 0.069% active. Q9H3R0. inhibition, % at 2.35 µM. GST-JMJD2C(1-420) H3K9me3 demethylation, DELFIA europium;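 active = more than half of a compound's replicate wells show inhibition beyond 50%, single wells judged on their own value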;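 note: signal counts dimethyl H3K9 product captured on neutravidin plate; 0% = median of DMSO wells and 100% = 0.3 times that DMSO median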
ABHD4 inh = ABHD4 (mouse) inhibition, primary FP screen | purified mABHD4, FP-Rh probe fluorescence polarization | inhibition, % at 8.92 µM | Q8VD66 | 370,000 tested, 0.54% active;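 active = inhibition exceeding the mean over every tested compound plus 3 SD, cut at about 30% in these data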;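 note: 0% = plate median of compound wells and 100% = S159A mutant with DMSO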
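assay system = mABHD4 protein | compound dosing = single nominal dose of 8.92 µM, 0.89% DMSO final | read-out basis = percent inhibition of probe binding, normalized to plate controls | schedule = Enzyme–compound pre-incubation 45 min, then probe 60 min, both 25 °C | detection = fluorescence polarization, excitation 525 nm, emission 598 nm, BODIPY TMR filters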
SIAE inh = inhibitors of human sialic acid acetylesterase SIAE. Q9HAT2. SIAE FP-Rh probe binding, fluorescence polarization. inhibition, % at 9.66 µM. 370,000 tested, 0.69% active. AID 1053197;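 active = inhibition above a cutoff: mean of compounds within the control limits plus 3 SD of those, cut at about 17% in these data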;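 note: 0% = plate median of compound wells and 100% = probe without SIAE protein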
HTRA1 inh conf = HTRA1 (human) inhibition, confirmation. recombinant HTRA1, FP-rhodamine activity-based probe, fluorescence polarization. 1,600 tested, 66% active. inhibition, % at 5.96 µM. shares compounds with HTRA1 inhibitor. AID 540248;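 active = mean inhibition over three repeats above a set limit taken from the earlier primary screen, cut at about 37% in these data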;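 note: 0% = HTRA1 with DMSO and 100% = wells lacking HTRA1; inhibitors block probe binding so polarization drops and inhibition rises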
PRMT1 inh conf = confirmation of human PRMT1 inhibitors. inhibition, % at 2.79 µM. shares compounds with PRMT1 inh. recombinant His-PRMT1, activity-based probe fluorescence polarization. 3,300 tested, 42% active. AID 687036;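 active = mean inhibition across replicates above the hit cutoff derived for the earlier primary screen, cut at about 22% in these data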
ABHD4 confirm = ABHD4 (mouse) inhibition, FP confirmation | AID 720658 | 1,800 tested, 55% active | inhibition, % at 8.92 µM | shares compounds with ABHD4 inh | purified mABHD4, FP-Rh probe fluorescence polarization;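 active = mean inhibition across replicates above the hit cutoff set in the primary screen, cut at about 30% in these data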;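 note: 0% = wild-type ABHD4 with DMSO and 100% = catalytically dead S159A mutant with DMSO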
An asterisk follows results filed as active; x = not tested or not shown. In the library only some 2.4% were active in any assay of this set; here they are far more common.

SMILES	PRMT1 inh	HTRA1 inhibitor	GASC-1 inh	ABHD4 inh	SIAE inh	HTRA1 inh conf	others
COc1cccc(NC2=C(C#N)C(=O)NC(c3cccc(OC)c3O)S2)c1 (stereo not drawn)	3	12	-2	15	0	x
O=C(O)c1cc(O)c2c(c1)[C@H]([C@H]1c3cc(C(=O)O)cc(O)c3C(=O)c3c(O[C@@H]4O[C@H](CO)[C@@H](O)[C@H](O)[C@H]4O)cccc31)c1cccc(OC3O[C@H](CO)[C@@H](O)[C@H](O)[C@H]3O)c1C2=O (stereo partly drawn)	37*	40*	-28	60*	74*	19	PRMT1 inh conf=13;ABHD4 confirm=5
CCOC(=O)C1CCN(C2=C(NS(=O)(=O)c3ccc(Br)cc3)C(=O)c3ccccc3C2=O)CC1	7	47*	3	45*	19*	65*	ABHD4 confirm=63*
NC(=O)C1(N2CCCCC2)CCN(C(=S)Nc2ccccc2)CC1	-3	-1	6	5	4	x
O=C1C(Cl)=C(NC(=O)c2ccccc2)C(=O)C(Cl)=C1NC(=O)c1ccccc1	96*	37*	2	64*	3	-2	ABHD4 confirm=71*
O=C(COC(=O)/C=C/c1ccco1)Nc1ccccc1	0	-5	2	1	1	x
Cc1ccc(N2CCN(S(=O)(=O)c3ccc(C)cc3)CC2)cc1	-2	6	6	1	-4	x
CCCC(=O)Nc1nc2ccc(OC)cc2s1	-3	-2	5	-2	-3	x
CN=c1scc(-c2ccccc2F)n1/N=C/c1ccc(O)c(O)c1O	20	72*	8	49*	16	77*	ABHD4 confirm=60*
c1cncc(-c2nnc(-c3cccnc3)nn2)c1	2	4	-18	-5	-3	x
C/C(=N/NC(=O)c1cc2ccccc2cc1O)C1C(=O)c2ccccc2C1=O	4	74*	-4	49*	21*	53*
CN(C)c1ccc(NC2=C(Cl)C(=O)c3ccccc3C2=O)cc1	10	63*	3	43*	10	58*	ABHD4 confirm=54*
CC1(C)CC(=O)C2=C(C1)NC1=C(C(=O)c3ccccc31)C2c1ccc(O)cc1 (stereo not drawn)	7	16	-4	23	12	x
Cc1ccc(/C=N\NC(=O)CN2CCN(S(=O)(=O)c3ccc(Br)cc3)CC2)s1	-2	x	x	1	1	x
Cc1[nH]c(N=Nc2ccccc2)nc1N=Nc1ccccc1	-2	74*	12	45*	2	75*	ABHD4 confirm=62*
O=C(O)c1cc(N2N=C(C(F)(F)F)/C(=C/C=C/c3ccco3)C2=O)ccc1Cl	70*	41*	x	58*	5	14	PRMT1 inh conf=54*
N#Cc1c(/N=C/c2cccs2)sc2c1CCCCC2	6	-1	-15	4	4	x
Cc1ccc(NCc2ccc(O)c3ncccc23)cc1	5	9	0	4	11	x
O=C(Oc1ccc(Cl)c2cccnc12)c1ccco1	2	72*	-12	0	1	76*
O=C(O)[C@H]1CCCC[C@H]1C(=O)Nc1ccc(Nc2ccccc2)cc1	12	67*	8	42*	7	21	ABHD4 confirm=19
COc1ccc2c(ccc[n+]2[O-])c1	2	2	x	8	8	x
CC(=O)Nc1ccc(-c2ccnc3c2CC(C)(C(=O)NCc2ccc(F)c(F)c2)O3)cc1 (stereo not drawn)	-2	x	x	23	0	x
CCOC(=O)C1=C(C)N=c2s/c(=C/c3ccco3)c(=O)n2C1c1cccc(OC)c1 (stereo not drawn)	x	x	-8	x	x	x
COc1ccc(NC(=O)CC2Nc3cccc4cccc(c34)NC2=O)cc1 (stereo not drawn)	3	52*	-3	18	2	9
NC1=CC(=O)c2cccc3cccc1c23	x	x	24	x	x	x
SMILES	PRMT1 inh	HTRA1 inhibitor	GASC-1 inh	ABHD4 inh	SIAE inh	HTRA1 inh conf	others
CNc1ccc(Br)cc(C(=O)/C=C/c2ccc3c(c2)OCO3)c1=O	25*	44*	7	40*	11	13	ABHD4 confirm=44*
CCCCCCCCCCCCCCCC[N+](C)(C)CC	-4	61*	0	47*	0	167*	ABHD4 confirm=60*
CC(COc1cccc(C(F)(F)F)c1)CN1CCC(C(O)(c2ccccc2)c2ccccc2)CC1 (stereo not drawn)	2	x	x	12	0	x
CC1(C)CCN2CCC(C)(C)c3c(O)ccc1c32	54*	66*	-2	21	-17	27	PRMT1 inh conf=14
COc1ccc(NC(=O)c2cc(-c3cc(F)ccc3OCC3CCCO3)n[nH]2)c(C)c1 (stereo not drawn)	-2	x	x	-10	-10	x
CC(=O)OC(C=C(C)C)C/C(C)=C/COc1c2ccoc2cc2oc(=O)ccc12 (stereo not drawn)	0	-19	x	5	-1	x
CCOc1ccccc1N1CCN(C2=C(NS(=O)(=O)c3cccs3)C(=O)c3ccccc3C2=O)CC1	-1	63*	-15	48*	12	68*	ABHD4 confirm=62*
CC(C)N=c1scc(-c2cccs2)n1/N=C/c1ccc(O)c(O)c1O	10	57*	-10	41*	14	65*	ABHD4 confirm=54*
O=C(CSc1ccc(Br)cc1)NCC1(N2CCCCC2)CCCCC1	-1	-3	x	-4	1	x
CC(=O)Nc1ccc(S(=O)(=O)N2CCN(S(=O)(=O)c3ccc(NC(C)=O)cc3)CC2)cc1	-3	2	3	3	0	x
Cc1cc2nc3c(=O)n(C4CCCCC4)c(=O)[nH]c3nc2cc1N	94*	58*	x	25	12	28	PRMT1 inh conf=118*
CN1OC[C@@H]2CN3C(=NCCc4ccccc4)Sc4ccccc4[C@@H]3C[C@@H]21	19	x	x	0	3	x
CC(=O)c1cc2c(cc1C)CCCC2(C)C	-1	x	x	-6	2	x
NC(=S)NN=Cc1nccc2c(C(F)(F)F)cccc12	-1	69*	x	31*	6	80*	ABHD4 confirm=32*
Cc1ccc(S(=O)c2ccc([N+](=O)[O-])c3nonc23)cc1 (stereo not drawn)	58*	43*	x	44*	-12	73*	PRMT1 inh conf=106*
C[C@H](O)[C@@H]1CN2CCc3ccc(N4CCOCC4)cc3[C@@H]2C[C@@H]1N(C)C(=S)NCCc1ccccc1	4	x	x	6	3	x
COCCn1c(C)cc(/C=N/NC(=O)c2cc3ccccc3cc2O)c1C	x	44*	2	x	x	21
CNc1ccc(Br)cc(C(=O)/C=C/c2ccc(OC)cc2)c1=O	44*	45*	4	41*	5	32	PRMT1 inh conf=39*
CCCC(C(=O)NC1CCCC1)N(Cc1ccc(F)cc1)C(=O)c1snc(C(N)=O)c1N (stereo not drawn)	-1	-6	-4	-8	-1	x
O=C(Nc1ccc2cn[nH]c2c1)c1c(Cl)cccc1Cl	7	-8	12	-2	-1	x

From PubChem
